Measurements reported in ChEMBL document CHEMBL5120935, “Synthesis, Anti-Plasmodial Activities, and Mechanistic Insights of 4-Aminoquinoline-Triazolopyrimidine Hybrids” (ACS Med Chem Lett, 2022).

How the values were obtained:
[1] = Cytotoxicity against African green monkey Vero cells; assay type: toxicity, cell-based; details: African green monkey (Chlorocebus sabaeus)
Plasmodium falciparum [2] = assay: Antiplasmodial activity against CQ-resistance Plasmodium falciparum W2 infected in A+ human blood assessed as reduction in parasite growth measured after 72 hrs by HRP2 ELISA; assay type: functional, organism-based
Summary of the method: (§1)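 IC50s against P. falciparum chloroquine-susceptible 3D7 and chloroquine-resistant W2 strains, each tested separately. Values are the mean and standard deviation of 6 to 9 independent experiments.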

[3] = Selectivity index, ratio of IC50 for cytotoxicity against African green monkey Vero cells to IC50 for antiplasmodial activity against CQ-susceptible Plasmodium falciparum 3D7 infected in A+ human blood assessed as reduction in parasite growth measured after 72 hrs by HRP2 ELISA; assay type: toxicity, cell-based; details: read-out: Selectivity Index
Summary of the method: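 Selectivity index calculated as the IC50 for cytotoxicity on Vero cells divided by the antiplasmodial IC50 against the 3D7 strain.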

[4] = Resistance index, ratio of IC50 for antiplasmodial activity against CQ-resistance Plasmodium falciparum W2 infected in A+ human blood to IC50 for antiplasmodial activity against CQ-susceptible Plasmodium falciparum 3D7 infected in A+ human blood; assay type: functional
Summary of the method: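 Resistance index calculated as IC50 against W2 divided by IC50 against 3D7, using the in vitro antiplasmodial IC50s measured for each strain.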

[5] = Selectivity index, ratio of IC50 for cytotoxicity against African green monkey Vero cells to IC50 for antiplasmodial activity against CQ-resistance Plasmodium falciparum W2 infected in A+ human blood assessed as reduction in parasite growth measured after 72 hrs by HRP2 ELISA; assay type: toxicity, cell-based; details: read-out: Selectivity Index
Summary of the method: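 Selectivity index calculated as the IC50 for cytotoxicity on Vero cells divided by the antiplasmodial IC50 against the W2 strain.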

Plasmodium falciparum [6] = assay: Antiplasmodial activity against CQ-susceptible Plasmodium falciparum 3D7 infected in A+ human blood assessed as reduction in parasite growth measured after 72 hrs by HRP2 ELISA; assay type: functional, organism-based; details: 3D7, Blood; summary of the method: as §1

Cc1cc(NCCCCCCNc2ccnc3cc(Cl)ccc23)n2ncnc2n1
IC50 [1]: 311 µM | IC50 (Plasmodium falciparum [2]): 0.28 µM | selectivity ratio at 72 h [3]: 1040 | Ratio IC50 [4]: 0.93 | selectivity ratio at 72 h [5]: 1110 | IC50 (Plasmodium falciparum [6]): 0.3 µM

Cc1cc(NCCCNc2ccnc3cc(Cl)ccc23)n2ncnc2n1
IC50 [1]: 181 µM | IC50 (Plasmodium falciparum [2]): 0.49 µM | selectivity ratio at 72 h [3]: 291 | Ratio IC50 [4]: 0.79 | selectivity ratio at 72 h [5]: 369 | IC50 (Plasmodium falciparum [6]): 0.62 µM

Cc1cc(NCCNc2cc(C)nc3ncnn23)n2ncnc2n1
IC50 (Plasmodium falciparum [2]): 53.8 µM | Ratio IC50 [4]: 1.03 | IC50 (Plasmodium falciparum [6]): 52.2 µM

Cc1cc(NCCCCCCNc2cc(C)nc3ncnn23)n2ncnc2n1
IC50 (Plasmodium falciparum [2]): 11.3 µM | Ratio IC50 [4]: 0.97 | IC50 (Plasmodium falciparum [6]): 11.6 µM

Cc1cc(NCCCNc2cc(C)nc3ncnn23)n2ncnc2n1
IC50 (Plasmodium falciparum [2]): 49.1 µM | Ratio IC50 [4]: 1.03 | IC50 (Plasmodium falciparum [6]): 47.3 µM

Cc1cc(NCCCCNc2ccnc3cc(Cl)ccc23)n2ncnc2n1
IC50 [1]: 250 µM | IC50 (Plasmodium falciparum [2]): 0.42 µM | selectivity ratio at 72 h [3]: 927 | Ratio IC50 [4]: 1.56 | selectivity ratio at 72 h [5]: 596 | IC50 (Plasmodium falciparum [6]): 0.27 µM

Cc1cc(NCCCCCCCCNc2cc(C)nc3ncnn23)n2ncnc2n1
IC50 (Plasmodium falciparum [2]): 49.4 µM | Ratio IC50 [4]: 1.08 | IC50 (Plasmodium falciparum [6]): 45.8 µM

Cc1cc(NCCCCCCCCNc2ccnc3cc(Cl)ccc23)n2ncnc2n1
IC50 [1]: 351 µM | IC50 (Plasmodium falciparum [2]): 0.2 µM | selectivity ratio at 72 h [3]: 2060 | Ratio IC50 [4]: 1.18 | selectivity ratio at 72 h [5]: 1750 | IC50 (Plasmodium falciparum [6]): 0.17 µM

Cc1cc(NCCNc2ccnc3cc(Cl)ccc23)n2ncnc2n1
IC50 (Plasmodium falciparum [2]): 10.8 µM | Ratio IC50 [4]: 1.2 | IC50 (Plasmodium falciparum [6]): 9 µM

Cc1cc(NCCCCNc2cc(C)nc3ncnn23)n2ncnc2n1
IC50 (Plasmodium falciparum [2]): 11.8 µM | Ratio IC50 [4]: 0.94 | IC50 (Plasmodium falciparum [6]): 12.5 µM

Cc1cc(N2CCN(c3ccnc4cc(Cl)ccc34)CC2)n2ncnc2n1
IC50 (Plasmodium falciparum [2]): 12.9 µM | Ratio IC50 [4]: 1.02 | IC50 (Plasmodium falciparum [6]): 12.6 µM
